# Data from PMC11100557 (Science Advances, 2024).
# Assays:
# KIN10 mutant 3 = KIN10 mutant 3 (Arabidopsis thaliana, UniProt Q38997, K63A/K69A/L73A/R65A/R66A); test: MST binding of ATP to KIN10 mutant 3; conditions: fig. S5
# Method in brief: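 KIN10 kinase-domain mutant 3 (K63A-R65A-R66A-K69A-L73A), N-His6, expressed in E. coli BL21(DE3), Ni-NTA purified. Protein labeled with NT647 via NHS coupling to lysines (30 min on ice), free dye removed by size exclusion into MST buffer (50 mM phosphate pH 7.4, 150 mM NaCl, MgCl2, 1 mM DTT, 0.05% Tween 20).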
# WT KIN10 [1] = target: T1, WT KIN10 (Arabidopsis thaliana, UniProt Q38997); test: KIN10 kinase activity assay with SPS peptide, WT KIN10; assay type: biochemical
# [2] = target: T2, KIN10 mutant 3 (K63A-R65A-R66A-K69A-L73A) (Arabidopsis thaliana, UniProt Q38997, K63A/K69A/L73A/R65A/R66A); test: KIN10 kinase activity assay with SPS peptide, mutant 3; assay type: biochemical; conditions: 1 mM T6P, 50 nM KIN10 mutant 3 plus 50 nM GRIK1
# KIN10 R66A = KIN10 R66A (Arabidopsis thaliana, UniProt Q38997, R66A); test: MST binding of T6P to KIN10 R66A
# Method in brief: (§1)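 N-terminal His6-tagged recombinant KIN10 was expressed in E. coli BL21(DE3), Ni-NTA purified, and NT647-labelled on lysines via NHS coupling. Free dye was removed by size exclusion into MST buffer (50 mM phosphate pH 7.4, 150 mM NaCl, 1 mM DTT, 0.05% Tween 20). 100 nM labelled protein was titrated with serially diluted T6P. Microscale thermophoresis was run at 25°C, 40% MST power and 80% LED power.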
# KIN10 mutant 2 = KIN10 mutant 2 (Arabidopsis thaliana, UniProt Q38997, K54A/K56A/R52A/R53A); test: KIN10 kinase activity assay with SPS peptide, mutant 2; assay type: biochemical; conditions: 1 mM T6P, 200 ng KIN10 mutant 2 and 200 ng GRIK1
# [3] = target: KIN10 mutant 1 (R23A-R32A-K34A) (Arabidopsis thaliana, UniProt Q38997, K34A/R23A/R32A); test: MST binding of T6P to KIN10 mutant 1
# Method in brief: (§2)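 Alanine-substituted KIN10 kinase domain was made by overlap PCR and cloned into pET28a. It was expressed with an N-terminal His6 tag in E. coli BL21(DE3) and Ni-NTA purified. Protein was NT647-NHS labelled and desalted into phosphate buffer pH 7.4 with NaCl, DTT and Tween 20. 100 nM labelled protein was mixed with a T6P serial dilution, and MST was read at 25°C (40% MST, 80% LED power).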
# KIN10 mutant 1 = KIN10 mutant 1 (Arabidopsis thaliana, UniProt Q38997, K34A/R23A/R32A); test: KIN10 kinase activity assay with SPS peptide, mutant 1; assay type: biochemical; conditions: 1 mM T6P, 200 ng KIN10 mutant 1 and 200 ng GRIK1
# KIN10 R141A = KIN10 R141A (Arabidopsis thaliana, UniProt Q38997, R141A); test: MST binding of T6P to KIN10 R141A
# Method in brief: as §1
# WT KIN10 [4] = target: T1, WT KIN10; test: MST binding of T6P to WT KIN10 kinase domain
# KIN10 K63A = KIN10 K63A (Arabidopsis thaliana, UniProt Q38997, K63A); test: MST binding of T6P to KIN10 K63A
# Method in brief: as §1
# KIN10 K63A-R66A-R141A = KIN10 K63A-R66A-R141A (Arabidopsis thaliana, UniProt Q38997, K63A/R141A/R66A); test: biochemical; assay type: binding
# GRIK1-KIN10 = conditions: MST; ref Zhai et al. ([9]); cited from earlier work
# [5] = target: T2, KIN10 mutant 3 (K63A-R65A-R66A-K69A-L73A); test: MST binding of T6P to KIN10 mutant 3
# [6] = target: plant α-catalytic subunit of SnRK1 (Arabidopsis thaliana, UniProt Q38997); test: Inhibition of the SnRK1 α-catalytic subunit by sugar phosphates; assay type: biochemical; conditions: table S4
# [7] = target: KIN10 mutant 2 (R52A-R53A-K54A-K56A) (Arabidopsis thaliana, UniProt Q38997, K54A/K56A/R52A/R53A); test: MST binding of T6P to KIN10 mutant 2
# Method in brief: as §2
# KIN10 K63A-R66A-R141A, sequence (Q38997 19-271 K63A/R66A/R141A limits assumed): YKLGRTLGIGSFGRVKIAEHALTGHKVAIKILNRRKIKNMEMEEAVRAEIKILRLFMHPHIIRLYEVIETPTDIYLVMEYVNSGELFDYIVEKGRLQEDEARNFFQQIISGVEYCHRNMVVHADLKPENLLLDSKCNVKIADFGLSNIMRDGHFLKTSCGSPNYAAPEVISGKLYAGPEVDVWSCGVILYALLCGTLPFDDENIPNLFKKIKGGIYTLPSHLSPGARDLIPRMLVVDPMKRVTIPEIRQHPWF
# T1 sequence (Q38997 19-271 limits assumed): as the sequence (Q38997 19-271 K63A/R66A/R141A limits assumed) above, with A45K, A48R, A123R counted along it
# T2 sequence (Q38997 19-271 K63A/R65A/R66A/K69A/L73A limits assumed): as the sequence (Q38997 19-271 K63A/R66A/R141A limits assumed) above, with R47A, K51A, L55A, A123R counted along it
# KIN10 K63A, sequence (Q38997 19-271 K63A limits assumed): as the sequence (Q38997 19-271 K63A/R66A/R141A limits assumed) above, with A48R, A123R counted along it
# KIN10 mutant 2 (R52A-R53A-K54A-K56A), sequence (Q38997 19-271 R52A/R53A/K54A/K56A limits assumed): as the sequence (Q38997 19-271 K63A/R66A/R141A limits assumed) above, with R34A, R35A, K36A, K38A, A45K, A48R, A123R counted along it
# KIN10 mutant 1 (R23A-R32A-K34A), sequence (Q38997 19-271 R23A/R32A/K34A limits assumed): as the sequence (Q38997 19-271 K63A/R66A/R141A limits assumed) above, with R5A, R14A, K16A, A45K, A48R, A123R counted along it
# KIN10 R141A, sequence (Q38997 19-271 R141A limits assumed): as the sequence (Q38997 19-271 K63A/R66A/R141A limits assumed) above, with A45K, A48R counted along it
# KIN10 mutant 2, sequence (Q38997 19-271 R52A/R53A/K54A/K56A limits assumed): as the sequence (Q38997 19-271 K63A/R66A/R141A limits assumed) above, with R34A, R35A, K36A, K38A, A45K, A48R, A123R counted along it
# plant α-catalytic subunit of SnRK1, sequence (Q38997 19-271 limits assumed): as the sequence (Q38997 19-271 K63A/R66A/R141A limits assumed) above, with A45K, A48R, A123R counted along it
# KIN10 mutant 1, sequence (Q38997 19-271 R23A/R32A/K34A limits assumed): as the sequence (Q38997 19-271 K63A/R66A/R141A limits assumed) above, with R5A, R14A, K16A, A45K, A48R, A123R counted along it
# KIN10 R66A, sequence (Q38997 19-271 R66A limits assumed): as the sequence (Q38997 19-271 K63A/R66A/R141A limits assumed) above, with A45K, A123R counted along it
# KIN10 mutant 3, sequence (Q38997 19-271 K63A/R65A/R66A/K69A/L73A limits assumed): as the sequence (Q38997 19-271 K63A/R66A/R141A limits assumed) above, with R47A, K51A, L55A, A123R counted along it
smiles,measurement,setting,value
"Nc1ncnc2c1ncn2[C@@H]1O[C@H](COP(=O)(O)OP(=O)(O)OP(=O)(O)O)[C@@H](O)[C@H]1O [ATP, adenosine triphosphate]","Kd for ATP, mutant 3 compared with WT KIN10",KIN10 mutant 3,no change
"O=P(O)(O)OC[C@H]1O[C@H](O[C@H]2O[C@H](CO)[C@@H](O)[C@H](O)[C@H]2O)[C@H](O)[C@@H](O)[C@@H]1O [T6P, trehalose 6-phosphate]",IC50,WT KIN10 [1],40 µM
same,change of basal activity of WT KIN10 on addition of T6P,"WT KIN10 [1]; 1 mM T6P, 50 nM KIN10, no GRIK1",doubling
same,reduction of mutant 3 activation by GRIK1 in the presence of T6P,[2],no reduction
same,Kd,KIN10 R66A,40 ± 5 µM
same,activation of mutant 2 by GRIK1 in the presence of T6P,KIN10 mutant 2,reduced
same,Kd,[3],26 ± 6 µM
same,Kd by MST,"[3]; KIN10 mutant 1, Table 1 series",no significant difference
same,activation of mutant 1 by GRIK1 in the presence of T6P,KIN10 mutant 1,reduced
same,Kd,KIN10 R141A,52 ± 7 µM
same,Kd,WT KIN10 [4],28 ± 4 µM
same,Kd,KIN10 K63A,47 ± 7 µM
same,increase of Kd versus WT,"KIN10 K63A; span over the three single mutants K63A, R66A and R141A, versus WT",1.9- to 2.5 fold
same,Kd,"KIN10 K63A-R66A-R141A; Kds determined by MST, KIN10 K63A-R66A-R141A, Table 2 series",143 µM
same,increase in Kd versus WT,KIN10 K63A-R66A-R141A; triple mutant K63A-R66A-R141A versus WT,sevenfold
same,reduction of affinity of GRIK1 for KIN10 on T6P binding,GRIK1-KIN10,threefold
same,Kd,[5],165 ± 21 µM
same,reduction of affinity of T6P binding versus WT KIN10,[5]; mutant 3 versus WT,fivefold
same,inhibition of the plant α-catalytic subunit of SnRK1,[6],specifically inhibited
same,Kd,[7],34 ± 5 µM
same,Kd by MST,"[7]; KIN10 mutant 2, Table 1 series",no significant difference
